Results reported in paper PMC3777270 (Biomaterials, 2010).

System: S. aureus strain MZ100
Assay: In vitro S. aureus biofilm formation on coated Ti slides
Type: cell-based, Staphylococcus aureus
Conditions: 5 h exposure to S. aureus, 0.1% crystal violet; for macroscopic appearance of crystal violet stained wells: digital photographs; for cell attachment in phase-contrast micrographs: 630×
How it was run: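 Wells were formed on 20 nm Ti-coated glass slides with adhesive silicone isolators. PEGylated mono-, di- or tetravalent Ti-binding peptide coatings (500 μL) were applied in triplicate, held 2 h at RT and washed twice with PBS; uncoated Ti was included. Overnight TSB culture was diluted to ~5 × 10^7 CFU/mL in TSB + 0.2% glucose, then 5 h at 37 °C in a humidified chamber.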

Substance | macroscopic appearance of crystal violet stained wells | cell attachment in phase-contrast micrographs
(SKHKGGKHKGGKHKG)2K)2KSSGK(Biotin) –GGC–PEG [TBP4–PEG] | remained largely clear with small, disperse patches of staining | significantly fewer adhered bacteria
(SKHKGGKHKGGKHKG)2KSSGK(Biotin) –GGC–PEG [TBP2–PEG] | thick, dense biofilm | slight decrease in cell density
SKHKGGKHKGGKHKGSSGK(Biotin) –GGC–PEG [TBP1–PEG] | thick, dense biofilm | substantial cell attachment
